From ChEMBL document CHEMBL4433203, “Design, synthesis, and evaluation of isoflavone analogs as multifunctional agents for the treatment of Alzheimer's disease” (Eur J Med Chem, 2019) come the findings set out here.

In one series the test system is SH-SY5Y. Put plainly: Neuroprotective activity against copper-induced cytotoxicity in human SH-SY5Y cells expressing APP Swedish mutant assessed as increase in cell viability at 10 uM pre-incubated for 2 hrs followed by copper addition and measured after 24 hrs by MTT assay. It counts as functional, cell-based.
Series [1] can be described thus: Plasma concentration in ICR mouse at 30 mg/kg, po measured after 40 mins by LCMS/MS method. It counts as ADME, organism-based. In short, it runs like this:
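ICR mice got a single oral dose of 30 mg/kg. At 40 min they were sacrificed and plasma and brain collected. Compound in both was quantified by LC-MS/MS. Log BB is the log of the brain-to-blood concentration ratio. Methods state n = 5, table footnote n = 6. Mean ± SEM.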

The subject of another series is BV-2. Put plainly: Cytotoxicity activity in mouse BV2 cells assessed as reduction in cell viability up to 100 uM measured after 72 hrs incubation by MTT assay. In kind it is cell-based. To be noted: bv-2, 72 h.
Series [2] relates to Mus musculus. Put plainly: Antialzheimer activity in ICR mouse model of scopolamine-induced cognitive deficit assessed as reduction scopolamine-induced error times at 10 to 30 mg/kg, po treated for 1 hr followed by scopolamine challenge for 30 mins by step-down passive avoidance test. It counts as functional, organism-based. In short, it runs like this:
(§1)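 ICR mice, six weeks old, 18-22 g, either sex, n = 15/group. […] Step-down test used foot shock of 20 V, 0.5 mA, 2 s, with a training trial and a test 24 h later. Read-outs were latency to first step-down and number of shocks in 5 min. Mean ± SEM.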

Series [3] can be described thus: Acute toxicity ICR mouse assessed as induction of macroscopic abnormalities in liver at 0 to 1000 mg/kg, po measured after 14 da. It counts as organism-based. The following applies: in vivo. In short, it runs like this: (§2)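 Male ICR mice (22 days, 20–22 g), n = 5 per group, chow and water ad libitum, 12 h light/dark cycle. Single oral dose of 0, 100, 200, 500 or 1000 mg/kg in 0.5% CMC-Na. Observed continuously for the first 4 h, intermittently over the next 24 h, then occasionally to 14 days. Euthanized on day 14.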

The test system of series [4] is Mus musculus. Put plainly: Antialzheimer activity in ICR mouse model of scopolamine-induced cognitive deficit assessed as prolongation of scopolamine-induced latency at 10 to 30 mg/kg, po treated for 1 hr followed by scopolamine challenge for 30 mins by step-down passive avoidance test. It counts as functional, organism-based. The procedure, abridged: as §1
The subject of another series is H3R. Put plainly: Selectivity index, ratio of CC50 for human SH-SY5Y cells to IC50 for inhibition of human H3R expressed in methylhistamine-induced human H3-bla U2OS cells. In kind it is toxicity, cell-based. The following applies: read-out: Ratio CC50/IC50. In short, it runs like this:
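For IC50, H3-bla U2OS cells (human H3R–Gal4-VP16 plus β-arrestin/TEV, β-lactamase reporter) were seeded for 18 h. Compound was added for 30 min, then 400 nM methylhistamine (stock) for 5 h and FRET-B/G substrate for 2 h. Read 460/530 nm, triplicate per concentration, IC50 from log curves.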

Series [5] concerns the target T1, Acetylcholinesterase (Mus musculus) (UniProt P21836).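 Also: enzyme taken from mouse brain, acetylthiocholine iodide as the substrate, read after 30 min with the Ellman method.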
T1 sequence (whole entry): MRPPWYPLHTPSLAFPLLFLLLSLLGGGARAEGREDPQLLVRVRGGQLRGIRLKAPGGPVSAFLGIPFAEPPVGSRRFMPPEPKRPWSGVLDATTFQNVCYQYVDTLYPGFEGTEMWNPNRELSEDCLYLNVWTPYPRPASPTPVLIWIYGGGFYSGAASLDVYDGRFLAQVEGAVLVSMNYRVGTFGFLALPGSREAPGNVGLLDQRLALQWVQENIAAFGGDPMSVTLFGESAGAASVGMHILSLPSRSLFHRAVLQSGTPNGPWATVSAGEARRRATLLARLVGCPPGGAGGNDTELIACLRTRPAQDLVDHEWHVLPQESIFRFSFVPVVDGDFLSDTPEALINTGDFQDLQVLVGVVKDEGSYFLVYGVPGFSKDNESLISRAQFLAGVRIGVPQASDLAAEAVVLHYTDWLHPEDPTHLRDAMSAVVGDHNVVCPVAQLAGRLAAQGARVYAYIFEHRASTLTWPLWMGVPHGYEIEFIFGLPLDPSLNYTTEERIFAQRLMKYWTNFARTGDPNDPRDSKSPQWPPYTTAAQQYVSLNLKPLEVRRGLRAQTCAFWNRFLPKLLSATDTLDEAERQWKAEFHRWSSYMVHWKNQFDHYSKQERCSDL
To be noted: at 10 µM.

For the next series, the target named is Cholinesterase (Mus musculus, UniProt Q03311). Put plainly: Inhibition of mouse plasma BuChE using S-butyrylacetylthiocholine iodide as substrate measured after 30 mins by Ellman's method relative to control. To be noted: read-out: IC50.
Cholinesterase, sequence (Q03311 whole entry): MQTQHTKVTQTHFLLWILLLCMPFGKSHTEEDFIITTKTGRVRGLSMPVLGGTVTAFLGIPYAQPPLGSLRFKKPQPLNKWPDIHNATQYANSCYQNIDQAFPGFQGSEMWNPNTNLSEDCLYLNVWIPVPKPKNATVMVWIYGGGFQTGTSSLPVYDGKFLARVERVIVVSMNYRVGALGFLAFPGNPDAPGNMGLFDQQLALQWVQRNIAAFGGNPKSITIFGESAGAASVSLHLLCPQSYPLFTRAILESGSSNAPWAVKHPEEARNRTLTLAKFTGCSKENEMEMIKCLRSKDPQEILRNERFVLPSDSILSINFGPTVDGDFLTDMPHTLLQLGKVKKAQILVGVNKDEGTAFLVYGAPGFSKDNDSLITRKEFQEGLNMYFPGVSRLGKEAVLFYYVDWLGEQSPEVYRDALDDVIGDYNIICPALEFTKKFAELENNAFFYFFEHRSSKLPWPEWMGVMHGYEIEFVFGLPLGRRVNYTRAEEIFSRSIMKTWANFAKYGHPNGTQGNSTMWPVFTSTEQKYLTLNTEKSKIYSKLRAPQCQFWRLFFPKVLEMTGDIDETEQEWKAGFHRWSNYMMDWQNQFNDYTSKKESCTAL
In series [6] the test system is Mus musculus. Put plainly: Effect on latency time in ICR mouse model of scopolamine-induced cognitive deficit during training stage at 10 to 30 mg/kg, po treated for 1 hr followed by scopolamine challenge for 30 mins by step-down passive avoidance test. It counts as ADME, organism-based. To be noted: in vivo. In short, it runs like this: as §1
Series [7] can be described thus: Acute toxicity ICR mouse assessed as induction of macroscopic abnormalities in kidney at 0 to 1000 mg/kg, po measured after 14 da. In kind it is organism-based. To be noted: in vivo. The procedure, abridged: as §2
Series [8] in a line: Log BB, ratio of Cmax in brain to blood in ICR mouse at 30 mg/kg, po measured upto 48 hrs by LCMS/MS method. In kind it is ADME, organism-based. The following applies: read-out: logBB (converted).
Series [9] in a line: Cmax in ICR mouse at 30 mg/kg, po measured upto 48 hrs by LCMS/MS method. In kind it is ADME, organism-based. Also noted: dose 30 mg/kg, route oral. To be noted: in vivo.

SMILES strings stand for the structures. The source made the active and inactive calls. The rule behind the calls is not given here.

Regarding `CCN(C)CCCCOc1ccc2c(=O)c(-c3ccc(OCCN4CCCCC4)cc3)coc2c1`, the outcome in the series with SH-SY5Y was Active. Also, the concentration at 40 min in series [1] stood at 47.2 ng/mL. Moreover, the Activity result with BV-2 was “Non-Toxic”; in the series with Mus musculus [2] it was “Dose-dependent effect”; in series [3] it was “Non-Toxic”; with Mus musculus [4], “Dose-dependent effect”; in the series on Mus musculus [6], “Non-Toxic”; in [7] it was “Non-Toxic”. In the series with H3R, the selectivity ratio was > 370. This molecule yielded an inhibition in series [5] of 92.8%. The IC50 on Cholinesterase was found to be 2890 nM. For the same molecule, in series [8], the Kp at 48 h is 17.4. In [9], this molecule registered a Cmax of 52 ng/mL.
